# From PubChem BioAssay
# NPY1 pot ag = potentiators or agonists of human neuropeptide Y receptor Y1 | activation, % at 3.6 µM | actives 0.37% (n = 220,000) | AID 1304 | NPY-Y1 expressing cells, potentiator/agonist activation; in the data active means activation above about 33%, passing the limit was not always enough;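 further: cells stimulated with NPY at EC10 then isoproterenol at EC100; 0% = low agonist plus stimulus and 100% = saturating agonist plus stimulus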
# NPY Y2 blocker = NPY-Y2 (human) receptor antagonism; P49146; NPY-Y2 expressing cells, antagonist mode; inhibition, % at 2.7 µM; actives 0.99% (n = 140,000); AID 793; in the data active means inhibition above about 17%;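 further: 0% = vehicle with agonist challenge and 100% = reference antagonist with challenge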
# EP2 mod = EP2 receptor (human) modulation | P43116 | induction, % at 25 µM | EP2-expressing cells, cAMP HTRF FRET, PGE2 co-stimulation | actives 0.83% (n = 260,000);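 active means compounds whose cAMP rise, as percent of the full-agonist control response, exceeds 60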;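 further: rat C6 glioma line stably carrying human EP2 under a CMV promoter; the protocol text gives 20 µM as final concentration; 100% = response of wells given 1 µM PGE2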
# Target sequence (P43116 whole entry, looked up): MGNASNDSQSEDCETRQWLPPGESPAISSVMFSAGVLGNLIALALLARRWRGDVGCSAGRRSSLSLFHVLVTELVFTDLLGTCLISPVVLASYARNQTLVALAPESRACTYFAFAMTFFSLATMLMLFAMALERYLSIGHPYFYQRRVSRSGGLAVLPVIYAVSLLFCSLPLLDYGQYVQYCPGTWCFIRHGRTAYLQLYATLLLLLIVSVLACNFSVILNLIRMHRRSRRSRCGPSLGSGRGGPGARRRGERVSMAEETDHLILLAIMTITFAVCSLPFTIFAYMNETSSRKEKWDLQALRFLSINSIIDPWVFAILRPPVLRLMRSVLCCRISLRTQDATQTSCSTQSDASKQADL
# NPY-Y2 PAM-ag = potentiates or activates human NPY-Y2 receptor; P49146; cells expressing NPY-Y2, potentiator/agonist read-out; activation, % at 3.6 µM; actives 0.45% (n = 220,000); in the data active means activation above about 27%;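 further: cells stimulated with NPY near EC25 plus isoproterenol at EC100; 0% = vehicle plus submaximal agonist and 100% = vehicle plus saturating agonist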
# NPY Y1 blocker = NPY-Y1 (human) receptor antagonism; P25929; HEK293-CNG Y1 cells, membrane potential fluorescence; NPY at EC95, then isoproterenol; inhibition, % at 3.6 µM; actives 1% (n = 200,000);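 active means inhibition above the campaign mean inhibition of all tested compounds plus 3 SD, cut at about 20% in these data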;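 further: 0% = DMSO wells given NPY plus isoproterenol and 100% = isoproterenol alone without NPY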
#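 System: HEK293 cells with Y1 receptor plus CNG channel / Probe or stimulus: NPY 25 nM then isoproterenol 1 µM plus Ro 20-1724 25 µM / Compound: one concentration, 3.6 µM, in 0.4% DMSO / Schedule: compound incubation 1 h at room temperature, readout 45 min post-stimulation / Measured by: membrane potential fluorescence / Read-out: % inhibition of NPY effect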
# PGE2 EP2 inh = EP2 receptor (human) inhibition; AID 1422; C6 glioma cells expressing human EP2, cAMP TR-FRET; cells stimulated with saturating PGE2; inhibition, % at 25 µM; actives 0.52% (n = 260,000); P43116;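 active means percent inhibition above 40 after rounding to a whole number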;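 further: rat C6 glioma host cells with rolipram phosphodiesterase inhibitor present; the protocol text gives 20 µM as final concentration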
# Starred values were filed as active, the others as inactive; . = no result shown; ! = repeats disagree. Rows were chosen to be rich in hits. Some 2.8% of all compounds tested hit in one or more screens of this group.
SMILES,NPY1 pot ag,NPY Y2 blocker,EP2 mod,NPY-Y2 PAM-ag,NPY Y1 blocker,PGE2 EP2 inh
CN(CCc1ccccn1)c1ccc2c(c1)Cc1ccccc1-2,.,.,-57,.,.,52*
N#Cc1nc(COc2ccc(F)cc2)oc1N1CCN(Cc2ccccc2)CC1,-30,32*,-10,-17,34*,.
CCn1cc(CNCc2c(C(=O)N3CCCCC3)nc3c(C)cccn23)cn1,-16,.,17,-10,21*,1
O=C(Cc1cccs1)N(c1ccc(F)cc1)C1(C(=O)NC2CCCCC2)CCCC1,-21,10,47,5,11,8
CCN(C(=O)COc1cc(=O)n(CC)c2ccccc12)c1cc(Cl)ccc1OC,-15,17*,-1,-25,23*,6
COC(=O)c1c(C)[nH]c(C)c1-c1ccccc1,6,4,-13,2,-2,11
COC(=O)c1sc(-c2cccs2)cc1NC(=O)/C=C/C(=O)O,-6,.,-110,-14,.,63*
COC(C(=O)NC(C)c1nc(-c2cccnc2)n[nH]1)c1ccccc1 (centres undefined),.,.,-15,.,.,5
Cc1ccc(NC(=O)CSc2nc3ccccc3c(=O)n2CCCC(=O)NCCCN2CCOCC2)cc1C,-11,.,14,2,9,4
CN(C)C(CNS(=O)(=O)c1ccc2c(c1)NC(=O)CO2)c1ccc2c(c1)OCO2 (centres undefined),.,.,-35,.,.,10
CC(C)CCNCC(O)CON=C1c2ccccc2-c2ccccc21 (centres undefined),45*,.,12,45*,2,2
COc1cccc(CN(Cc2cn[nH]c2C(C)(C)C)CC2CCCO2)c1OC (centres undefined),.,.,0,.,.,11
O=C(Oc1cccc(-n2cnnn2)c1)c1cccc(Cl)c1,.,.,-68,.,.,16
O=C1CN2CCN(CC2)CC(=O)Nc2ccc(cc2)S(=O)(=O)c2ccc(cc2)NC(=O)CN2CCN(CC2)CC(=O)Nc2ccc(cc2)S(=O)(=O)c2ccc(cc2)N1,.,.,13,.,.,51*
CCn1cc(C(=O)N2CCC[C@H](Cn3cc(C(=O)N4CCOCC4)nn3)C2)cn1,.,.,-16,.,.,.
CCCS(=O)(=O)C(=C(Nc1ccccc1)Nc1ccccc1)S(=O)(=O)CCC,13,3,63*,0,1,5
COc1ccc2nc3sc(C(=O)NC(C)(C)C)c(N)c3cc2c1,.,.,-75,.,.,10
CCOC(=O)c1cnc2ccc(OCC)cc2c1N1CCN(c2ccccc2)CC1,-36,17*,18,-29,29*,5
O=C(CN1C(=O)c2ccccc2S1(=O)=O)Nc1ccc(Oc2ccccc2)cc1,.,.,-35,.,.,0
N#CCCCSc1nnc(-c2ccc(C(N)=S)cc2)o1,.,.,-36,.,.,16
Cc1cccc2cc(C(c3nnnn3Cc3ccccc3)N3CCc4ccccc43)c(=O)[nH]c12 (centres undefined),.,.,95*,.,.,7
CCOc1ccc2[nH]c(=O)c(CN(Cc3ccco3)Cc3nnnn3C3CCCC3)cc2c1,.,.,64*,.,.,14
Cc1ccc(C2(NCc3ccc(N4CCOCC4)nc3)CC2)cc1,.,.,-61,.,.,2
COc1ccc(CN2CCC(O)(c3ccccc3F)CC2)cc1CN(C)C,.,.,-42,.,.,10
COc1ccccc1NC(=S)N(Cc1ccccc1)Cc1cc2cc(C)ccc2[nH]c1=O,.,.,-11,.,.,22
SMILES,NPY1 pot ag,NPY Y2 blocker,EP2 mod,NPY-Y2 PAM-ag,NPY Y1 blocker,PGE2 EP2 inh
CCN(CC(=O)NC(C)C)Cc1nc2c(Br)cc(Br)cc2c(=O)[nH]1,6,.,65*,-8,.,13
COc1ccccc1NC(=O)CSc1nc(C)nc2sc(C)c(C)c12,.,.,51,.,.,4
COc1ccc(CNC(=O)C(CCSC)NC(=O)c2ccco2)cc1 (centres undefined),2,2,21,-4,3,7
CC(=O)C1=C(S(=O)(=O)c2ccc(C)cc2)CS(=O)(=O)C1,8,.,-62,-2,-6,97*
Cc1ccc(SCN2CCCCC2)cc1 (tested in a mixture with another compound),.,.,26,.,.,52*
COc1cccc(NC(=O)Nc2ccc3c(c2)N(C)C(=O)CS3)c1,6,2,-36,16,8,42*
O=C(COc1ncnc2ccccc12)NC1(c2ccccc2)CCCC1,.,.,-41,.,.,2
CCCn1c(SCC(=O)Nc2ccccc2Br)nnc1-c1ccoc1C,.,.,-10,.,.,10
CCCC(c1nnnn1Cc1ccccc1)N(Cc1cc2cc(C)ccc2[nH]c1=O)C1CCCCC1 (centres undefined),.,.,26,.,.,22
O=C1[C@H]2[C@@H]3c4ccccc4[C@H]([C@H]2C(=O)N1c1ccc(OCc2ccccc2)cc1)[n+]1ccccc13,.,.,14,.,.,42*
CCn1c(SCC(=O)Nc2cc(C)cc(C)c2)nnc1-c1ccco1,.,.,-14,.,.,5
COC(=O)[C@H]1C[C@@H]1[C@H](NC(=O)c1cnccn1)c1ccccc1,23,1,33,84*,2,8
Cc1ccc(S(=O)(=O)c2c(C)cc(C)nc2N2CCCC2)cc1,7,.,53,0,-5,5
CCn1c(SCC(=O)N2CCCCC2)nnc1-c1cc2ccccc2cc1O,.,.,-55,.,.,12
CCCOc1ccc(C2C3=C(CCCC3=O)NC3=C2C(=O)CCC3)cc1OC,.,.,-3,.,.,13
O=C(O)c1ccc(N/N=C/c2cn(Cc3ccccc3F)c3ccccc23)cc1,20,.,87*,7,.,5
CCN(C(=O)COc1cc(=O)n(CC)c2ccccc12)c1cccc(Cl)c1,8,2,12,-6,-6,3
COC(=O)[C@H]1[C@@H]2C[C@H]3c4[nH]c5ccccc5c4CCN3C[C@H]2CC[C@@H]1O,.,.,10,.,.,41*
COc1cccc(-n2c(SCC(=O)N3CCCCC3)nnc2-c2ccoc2C)c1,.,.,-28,.,.,11
CC1(C)N=C(N)N=C(N)N1c1cccc(OCc2cccc(N)c2)c1,.,.,-2,.,.,54*
NC(=O)c1ccc(N2CCCC2)c(NC(=O)c2ncoc2-c2cccs2)c1,.,.,-52,.,.,13
Nc1ncnc2nc[nH]c12.Nc1ncnc2nc[nH]c12.[Cl][Pt]([Cl])([Cl])[Cl],.,.,19,.,.,47*
CC1(c2ccccc2)CC(C)(C)N2C(=O)C3(C(C#N)=C(N)Oc4cc(O)ccc43)c3cccc1c32 (centres undefined),24,-2,62*,14,-4,4
CC(C)(C)N1C(=O)Cc2c1nc(N)c1c(N)nc(N3CCCCC3CO)c(C#N)c21 (centres undefined),-7,-2,-29,-4,5,44*
CC1=CC(=O)c2c(O)ccc(O)c2C1=O,11,.,-51,9,-3,84*
CC(=O)Oc1c(/C=C(\C#N)C(N)=O)[nH]c2ccccc12,-12,4,-100,17,0,95*
COc1ccc(-n2nc3ccc(NC(=S)NC(=O)c4ccc(OC)c(OC)c4)cc3n2)cc1,.,.,-45,.,.,11
COc1ccc(C(O)c2coc3ccc(O)c(CN(C)C)c23)cc1 (centres undefined),107*,3,0,100*,-21,19
